Laboratory results: ChEMBL document CHEMBL2331234, “Novel analgesic/anti-inflammatory agents: 1,5-diarylpyrrole nitrooxyalkyl ethers and related compounds as cyclooxygenase-2 inhibiting nitric oxide donors” (J Med Chem, 2013)
Active and inactive are the calls of the source. No cut-off for these calls is given here.

Columns and labels:
J774 = assay: Selectivity index, ratio of IC50 for COX1 in mouse J774 cells […]; type: cell-based
[1] = biological target: T1, Prostaglandin G/H synthase 1 (Mus musculus, UniProt P22437); assay: Inhibition of arachidonic acid-induced COX1 activity in mouse J774 cells assessed as decrease in PGE2 levels incubated for 15 mins prior to arachidonic acid-challenge measured after 30 mins by RIA; type: cell-based
T1 sequence (P22437 whole entry): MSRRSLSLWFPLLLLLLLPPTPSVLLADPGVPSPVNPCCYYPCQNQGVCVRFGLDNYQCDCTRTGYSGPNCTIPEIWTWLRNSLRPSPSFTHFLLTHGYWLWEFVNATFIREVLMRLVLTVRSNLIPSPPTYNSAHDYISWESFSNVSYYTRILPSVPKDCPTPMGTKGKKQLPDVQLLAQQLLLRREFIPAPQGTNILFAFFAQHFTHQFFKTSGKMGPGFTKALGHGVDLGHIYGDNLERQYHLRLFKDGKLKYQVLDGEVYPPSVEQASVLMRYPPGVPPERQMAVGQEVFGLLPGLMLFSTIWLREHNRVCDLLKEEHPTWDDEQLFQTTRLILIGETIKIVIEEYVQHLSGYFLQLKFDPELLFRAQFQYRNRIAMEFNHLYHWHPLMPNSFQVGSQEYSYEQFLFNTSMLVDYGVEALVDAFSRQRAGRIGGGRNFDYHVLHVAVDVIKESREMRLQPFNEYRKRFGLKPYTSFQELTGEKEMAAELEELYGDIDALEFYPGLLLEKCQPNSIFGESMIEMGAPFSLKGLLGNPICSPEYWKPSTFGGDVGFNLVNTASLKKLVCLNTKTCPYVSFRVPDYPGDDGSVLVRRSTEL
Method in brief: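 Cells were in DMEM with 10% FBS and adhered for 2 h at 37 °C. They were pretreated with compound (10 µM; 0.1-1 µM where inhibition exceeded 50%) for 15 min, then given 15 µM arachidonic acid for 30 min at 37 °C. Supernatant PGE2 was measured by RIA. Triplicate wells were used and the mean of three experiments reported. IC50 came from a variable-slope sigmoidal fit.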

Aorta [2] = assay: Vasorelaxant activity in Wistar rat endothelium-removed thoracic aortic rings assessed as reduction of KCl-induced vasoconstriction at 0.001 uM to 10 uM treated after KCl-challenge relative to control; type: functional
Method in brief: (§1)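 Thoracic aortic rings from male Wistar rats (250-350 g), endothelium removed by rubbing; removal confirmed as <10% relaxation to ACh 10 µM in KCl 30 mM-contracted rings. Rings contracted with KCl 30 mM; at plateau, 3-fold increasing compound concentrations (1 nM-10 µM) added. Isometric tension recorded. Emax given as % of KCl tone; pIC50 as -log molar concentration halving that tone. 6-10 experiments; also run with ODQ 1 µM.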

Rattus norvegicus [3] = assay: Antiinflammatory activity in Sprague-Dawley/Wistar rat assessed as decrease in carrageenan-induced hyperalgesia at 20 mg/kg, po administered 4 hrs after carrageenan-challenge measured after 60 mins (reference value: 33.9 +/- 3.7 g); type: functional
Mus musculus = assay: Antinociceptive activity in po dosed Swiss albino mouse assessed as reduction in number of acetic acid-induced writhing counted 5 mins after acetic acid challenge counted for 10 mins; type: functional; conditions: read-out: MED
Method in brief: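 Male Swiss albino mice (23-25 g) dosed orally, then given 0.6% acetic acid (10 mL/kg) ip. Stretching movements counted for 10 min, starting 5 min after the acetic acid. Control group received CMC. At least 7 mice/group; mean ± SEM, ANOVA with Fisher's PLSD.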

Rattus norvegicus [4] = assay: Antiinflammatory activity in Sprague-Dawley/Wistar rat assessed as decrease in carrageenan-induced paw edema at 20 mg/kg, po administered 3 hrs 30 mins after carrageenan-challenge measured after 60 mins (reference value: 2.48 +/- 0.06 mL); type: functional
Rattus norvegicus [5] = assay: Antiinflammatory activity in Sprague-Dawley/Wistar rat assessed as decrease in carrageenan-induced hyperalgesia at 20 mg/kg, po administered 4 hrs after carrageenan-challenge measured after 30 mins (reference value: 34.8 +/- 3.0 g); type: functional
[6] = biological target: T2, Prostaglandin G/H synthase 2 (Mus musculus, UniProt Q05769); assay: Inhibition of Escherichia coli lipopolysaccharide-induced COX2 activity in mouse J774 cells assessed as decrease in PGE2 levels after 24 hrs by RIA; type: cell-based
T2 sequence (Q05769 whole entry): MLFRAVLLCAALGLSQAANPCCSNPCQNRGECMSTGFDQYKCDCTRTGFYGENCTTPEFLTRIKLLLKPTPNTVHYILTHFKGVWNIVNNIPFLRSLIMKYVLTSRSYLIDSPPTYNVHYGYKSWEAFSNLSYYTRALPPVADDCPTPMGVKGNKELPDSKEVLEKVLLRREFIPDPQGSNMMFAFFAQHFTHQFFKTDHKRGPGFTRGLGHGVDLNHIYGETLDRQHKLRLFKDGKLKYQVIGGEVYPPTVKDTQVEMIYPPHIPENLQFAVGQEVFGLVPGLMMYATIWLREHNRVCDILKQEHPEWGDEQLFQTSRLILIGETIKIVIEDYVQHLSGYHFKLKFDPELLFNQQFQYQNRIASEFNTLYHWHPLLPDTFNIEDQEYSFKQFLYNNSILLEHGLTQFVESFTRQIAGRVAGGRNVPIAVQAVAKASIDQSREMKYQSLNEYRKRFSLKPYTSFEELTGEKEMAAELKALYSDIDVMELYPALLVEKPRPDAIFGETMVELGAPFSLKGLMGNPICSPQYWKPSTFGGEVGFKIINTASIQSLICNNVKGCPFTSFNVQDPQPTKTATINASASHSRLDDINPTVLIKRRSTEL
Method in brief: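 Adhered cells in DMEM/10% FBS were stimulated with E. coli LPS 10 µg/mL for 24 h with compound present at 0.01-10 µM. Supernatant PGE2 was measured by RIA. IC50 came from a variable-slope sigmoidal fit.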

Rattus norvegicus [7] = assay: Antiinflammatory activity in Sprague-Dawley/Wistar rat assessed as decrease in carrageenan-induced hyperalgesia at 20 mg/kg, po administered 4 hrs after carrageenan-challenge measured after 120 mins (reference value: 31.4 +/- 3.7 g); type: functional
Rattus norvegicus [8] = assay: Antiinflammatory activity in Sprague-Dawley/Wistar rat assessed as decrease in carrageenan-induced paw edema at 40 mg/kg, po administered 3 hrs 30 mins after carrageenan-challenge measured after 60 mins (reference value: 2.48 +/- 0.06 mL); type: functional
Rattus norvegicus [9] = assay: Antiinflammatory activity in Sprague-Dawley/Wistar rat assessed as decrease in carrageenan-induced hyperalgesia at 40 mg/kg, po administered 4 hrs after carrageenan-challenge measured after 120 mins (reference value: 31.4 +/- 3.7 g); type: functional
Rattus norvegicus [10] = assay: Antiinflammatory activity in Sprague-Dawley/Wistar rat assessed as decrease in carrageenan-induced hyperalgesia at 40 mg/kg, po administered 4 hrs after carrageenan-challenge measured after 30 mins (reference value: 34.8 +/- 3.0 g); type: functional
Aorta [11] = assay: Vasorelaxant activity in Wistar rat endothelium-removed thoracic aortic rings assessed as reduction of KCl-induced vasoconstriction treated after KCl-challenge; type: functional, tissue-based; method in brief: as §1
Aorta [12] = assay: Vasorelaxant activity in Wistar rat endothelium-removed thoracic aortic rings assessed as reduction of KCl-induced vasoconstriction at 0.001 uM to 10 uM treated after KCl-challenge in presence of guanylate cyclase inhibitor 1H-[1,2,4]-oxadiazolo[4,3-a]quinoxalin-1-one; type: functional, tissue-based
Method in brief: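 Endothelium-denuded aortic rings from male Wistar rats (250-350 g) were preincubated with ODQ 1 µM. Rings were contracted with KCl 30 mM, then given 3-fold increasing concentrations from 1 nM to 10 µM. Emax is the % relaxation of KCl tone. pIC50 was calculated when efficacy reached 50%, from 6-10 experiments.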

Rattus norvegicus [13] = assay: Antiinflammatory activity in Sprague-Dawley/Wistar rat assessed as decrease in carrageenan-induced hyperalgesia at 40 mg/kg, po administered 4 hrs after carrageenan-challenge measured after 60 mins (reference value: 33.9 +/- 3.7 g); type: functional

Structure (SMILES)	Ratio IC50 (J774)	IC50 [1]	Emax (Aorta [2])	Activity (Rattus norvegicus [3])	minimal effective dose (Mus musculus)	Activity (Rattus norvegicus [4])	Activity (Rattus norvegicus [5])	IC50 [6]	Activity (Rattus norvegicus [7])	Activity (Rattus norvegicus [8])	Activity (Rattus norvegicus [9])	Activity (Rattus norvegicus [10])	IC50 (Aorta [11])	pIC50 (Aorta [11])	Activity (Aorta [12])	Activity (Rattus norvegicus [13])	Activity (Aorta [11])
Cc1c(CCOCCCO[N+](=O)[O-])cc(-c2ccc(S(C)(=O)=O)cc2)n1-c1ccc(F)cc1	> 52.6	> 10 µM	inactive	–	–	–	–	–	–	–	–	–	–	–	–	–	–
Cc1c(CCOCCCO)cc(-c2ccc(S(C)(=O)=O)cc2)n1-c1ccccc1	> 1.11	> 10 µM	inactive	50.3 g	20 mg/kg	1.86 mL	52.9 g	8.99 µM	46.6 g	–	–	–	–	–	–	–	–
Cc1c(CCOCCO[N+](=O)[O-])cc(-c2ccc(S(C)(=O)=O)cc2)n1-c1ccc(F)c(F)c1	> 10.9	> 10 µM	–	46.9 g	20 mg/kg	2.19 mL	44.6 g	–	38.8 g	2.1 mL	35.3 g	49.5 g	≥ 10 µM	Dose-dependent effect	inactive	42.5 g	–
Cc1c(CCOCCO[N+](=O)[O-])cc(-c2ccc(S(C)(=O)=O)cc2)n1-c1cccc(F)c1	> 357	> 10 µM	–	40.7 g	40 mg/kg	2.16 mL	43.9 g	0.027 µM	35.2 g	2.08 mL	34.3 g	47.3 g	4.79 µM	Dose-dependent effect	inactive	41 g	–
Cc1c(CCOCCCO[N+](=O)[O-])cc(-c2ccc(S(C)(=O)=O)cc2)n1-c1cccc(F)c1	126	2.9 µM	inactive	–	–	–	–	0.023 µM	–	–	–	–	–	–	–	–	–
Cc1c(CCOCCO[N+](=O)[O-])cc(-c2ccc(S(C)(=O)=O)cc2)n1-c1ccccc1	> 588	> 10 µM	–	55.3 g	10 mg/kg	1.45 mL	54.2 g	–	48.7 g	–	–	–	6.03 µM	–	inactive	–	Dose-dependent effect
Cc1c(CCOCCCO)cc(-c2ccc(S(C)(=O)=O)cc2)n1-c1ccc(F)cc1	> 10.6	> 10 µM	inactive	–	–	–	–	–	–	–	–	–	–	–	–	–	–
Cc1c(CCOCCO)cc(-c2ccc(S(C)(=O)=O)cc2)n1-c1ccc(F)c(F)c1	> 23.8	> 10 µM	inactive	46.7 g	20 mg/kg	2.16 mL	43.6 g	–	41.4 g	1.96 mL	49.3 g	53.2 g	–	–	–	55.2 g	–
Cc1c(CCOCCCO[N+](=O)[O-])cc(-c2ccc(S(C)(=O)=O)cc2)n1-c1ccccc1	> 667	> 10 µM	48%	51.6 g	20 mg/kg	1.8 mL	53.7 g	–	45.6 g	–	–	–	≥ 10 µM	Dose-dependent effect	inactive	–	–
O=[N+]([O-])OCC(CO[N+](=O)[O-])O[N+](=O)[O-] [NITROGLYCERIN]	–	–	93%	–	–	–	–	–	–	–	–	–	–	–	–	–	–
Cc1c(CCOCCCO)cc(-c2ccc(S(C)(=O)=O)cc2)n1-c1cccc(F)c1	15.4	3.7 µM	inactive	–	–	–	–	0.24 µM	–	–	–	–	–	–	–	–	–
Cc1c(CCOCCO)cc(-c2ccc(S(C)(=O)=O)cc2)n1-c1cccc(F)c1	> 217	> 10 µM	inactive	48.6 g	20 mg/kg	2.46 mL	46.9 g	–	37.2 g	2.12 mL	39.5 g	51.4 g	–	–	–	45.3 g	–
Cc1c(CCOCCO)cc(-c2ccc(S(C)(=O)=O)cc2)n1-c1ccccc1	–	> 10 µM	inactive	49.2 g	10 mg/kg	1.34 mL	56.6 g	–	37.8 g	–	–	–	–	–	–	–	–
